# Source: ChEMBL document CHEMBL1158431, “Anti-inflammatory cembranolides from the soft coral Lobophytum durum” (2009)
# The source made the active and inactive calls. The rule behind the calls is not given here.
# Assays:
# [1] = system: Salmonella enterica subsp. enterica; assay: Antibacterial activity against Salmonella enteritidis ATCC 13076 up to 100 ug/disk after 24 hrs by agar well diffusion method; type: functional, organism-based; details: Salmonella enterica subsp. enterica serovar Enteritidis, in the assay text read “paper disk diffusion method” for “agar well diffusion method”
# How it was run: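 S. enteritidis ATCC13076 grown in LB broth 24 h at 37 °C. Broth culture (0.3 mL) mixed into 0.7% LB soft agar and layered over 1.5% LB hard agar. Compound applied to 8 mm paper disks at 2 μg/μL, tested up to 100 μg/disk. Ampicillin (5 μg/μL) and solvent served as controls. Plates incubated 24 h at 37 °C.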
# Human betaherpesvirus 5 = assay: Inhibition of HCMV UL76 encoded endonuclease expressed in Escherichia coli BL21 (DE3)-RIL assessed as inhibition of supercoiled double stranded phi X 174 bacteriophage DNA cleavage after 1 hr by agarose gel electrophoresis
# How it was run: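 Calmodulin-tagged HCMV UL76 endonuclease purified from E. coli BL21-codon DE3-RIL carrying pCBP-UL76. Serially diluted compound incubated with 1 µg CsCl-purified supercoiled dsDNA φX174, reaction buffer and enzyme at 37 °C for 1 h. Products resolved on 1% agarose gel. IC50 is the concentration giving 50% inhibition of substrate cleavage.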
# RAW264.7 [2] = assay: Antiinflammatory activity in LPS-stimulated mouse RAW264.7 cells assessed as iNOS protein expression at 10 uM after 16 hrs by immunoblot analysis relative to control; details: RAW264.7, 16 h
# RAW264.7 [3] = assay: Antiinflammatory activity in LPS-stimulated mouse RAW264.7 cells assessed as inhibition of COX2 protein expression at 10 uM after 16 hrs by immunoblot analysis relative to control; type: functional
# How it was run: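 RAW 264.7 macrophages (ATCC TIB-71) stimulated with E. coli LPS (0.01 μg/mL) for 16 h with or without compound. Cells washed in ice-cold PBS, lysed, and spun at 20,000g for 30 min at 4 °C. Equal protein loaded for SDS-PAGE and transferred to PVDF. Blots probed 180 min with anti-iNOS or anti-COX-2 (1:1000) and detected by ECL. Levels expressed relative to LPS-only cells. CAPE 10 µM used as reference.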
# RAW264.7 [4] = assay: Antiinflammatory activity in LPS-stimulated mouse RAW264.7 cells assessed as COX2 protein expression at 10 uM after 16 hrs by immunoblot analysis relative to control; details: RAW264.7, 16 h
SMILES,inhibition (Human betaherpesvirus 5),inhibition [1],iNOS protein level (% of LPS control) at 10 µM (RAW264.7 [2]),inhibition (RAW264.7 [3]),COX-2 protein level (% of LPS control) at 10 µM (RAW264.7 [4]),Activity (RAW264.7 [3])
C=C1C(=O)O[C@@H]2[C@@H]1C[C@H]1O[C@]1(COC(C)=O)CC/C=C(\C)[C@@H](O)C/C=C(\C)[C@H]2OC(C)=O (relative stereo) [DURUMOLIDE I],inactive,inactive,6.2%,inactive,,
O=C(/C=C/c1ccc(O)c(O)c1)OCCc1ccccc1 [CAFFEIC ACID PHENETHYL ESTER],,,1.5%,,70.2%,
C=C1C(=O)O[C@H]2C/C(C)=C/CC/C(C)=C/CC[C@](O)(COC(C)=O)[C@@H](O)C[C@H]12 [DURUMOLIDE F],inactive,inactive,0.8%,,47.8%,
C=C1C(=O)O[C@@H]2[C@@H]1C[C@H](OC(C)=O)[C@@](O)(COC(C)=O)CC/C=C(\C)CC/C=C(\C)[C@H]2OC(C)=O (relative stereo) [DURUMOLIDE H],inactive,inactive,22.6%,,,inactive
C=C1C(=O)O[C@@H]2[C@@H]1C[C@H](OC(C)=O)[C@@](O)(COC(C)=O)CC/C=C(\C)CC/C=C(\C)[C@H]2O (relative stereo) [DURUMOLIDE G],inactive,inactive,7.3%,inactive,,
C=C1C(=O)O[C@@H]2[C@@H]1C[C@H]1O[C@]1(C)CC/C=C(\C)CC/C=C(\C)[C@H]2O [DURUMOLIDE J],inactive,inactive,0.1%,inactive,,

# Continued, in another order:
inhibition (Human betaherpesvirus 5),SMILES,inhibition [1],iNOS protein level (% of LPS control) at 10 µM (RAW264.7 [2]),inhibition (RAW264.7 [3]),COX-2 protein level (% of LPS control) at 10 µM (RAW264.7 [4]),Activity (RAW264.7 [3])
inactive,C=C1C(=O)O[C@H]2C(=O)/C(C)=C/CC/C(C)=C/CC[C@@]3(C=O)O[C@@H]3C[C@H]12 (relative stereo) [DURUMOLIDE L],inactive,1.2%,inactive,,
inactive,C=C1C(=O)O[C@H]2C(=O)/C(C)=C/CC/C(C)=C/CC[C@@]3(CO)O[C@@H]3C[C@H]12 (relative stereo) [DURUMOLIDE K],inactive,5.7%,,71.6%,
inactive,C=C1C(=O)O[C@H]2C/C(C)=C/CC/C(C)=C/CC[C@@]3(CO)O[C@@H]3C[C@H]12 [SINULAROLIDE D],inactive,2.2%,inactive,,
